# thrombin 1536 = inhibitors of human thrombin. P00734. inhibition, % at 5 µM. actives 0.26% (n = 220,000). alpha-thrombin, Boc-VPR-AMC fluorogenic substrate cleavage;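 active = inhibition at or above 40%; inactive = inhibition below 40%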;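 also: 0% = enzyme with no compound and 100% = wells without enzyme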
#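 Test system: human alpha-thrombin protein / Dosing: one concentration per compound, 5 µM, with 0.2% DMSO / Medium: pH 7.5 Tris-saline with Tween 20 / Benchmarks: no-compound enzyme wells and no-enzyme blanks / Read-out basis: percent inhibition of thrombin substrate cleavage / Timing: reaction at room temperature / Measured by: fluorescence, ex 355 nm, em 460 nm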
# FXIa inh = factor XIa (human) inhibition; AID 798; purified FXIa, Boc-Glu-Ala-Arg-AMC fluorogenic substrate; inhibition, % at 5 µM; actives 0.14% (n = 220,000); P03951;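 active = inhibition of at least 40%; inactive = inhibition below 40%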;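 also: fluorescence of freed AMC excited at 355 nm; 0% = enzyme without compound and 100% = no enzyme blank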
# KLK5 inh = blocks human kallikrein 5 protease activity. AID 873. inhibition, % at 5 µM. Q9Y337. recombinant hK5, fluorogenic AMC substrate cleavage. actives 0.59% (n = 210,000);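 active = inhibition of 40% or more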;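 also: 0% = enzyme controls without compound and 100% = no-enzyme blanks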
# Target sequence (Q9Y337 67-293 limits assumed): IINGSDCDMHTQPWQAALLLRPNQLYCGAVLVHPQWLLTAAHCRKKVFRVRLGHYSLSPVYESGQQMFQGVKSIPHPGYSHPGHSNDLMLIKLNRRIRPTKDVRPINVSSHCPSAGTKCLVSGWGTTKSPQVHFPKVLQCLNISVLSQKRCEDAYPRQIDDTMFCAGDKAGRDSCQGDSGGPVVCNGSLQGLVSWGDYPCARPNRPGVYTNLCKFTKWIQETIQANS
# PGE2 EP2 inh = inhibitors of human EP2 prostaglandin E2 receptor; inhibition, % at 25 µM; C6 glioma cells expressing human EP2, cAMP TR-FRET; cells stimulated with saturating PGE2; actives 0.52% (n = 260,000); P43116;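 active = percent inhibition above 40 after rounding to a whole number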;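 also: rat C6 glioma host cells with rolipram phosphodiesterase inhibitor present; the protocol text gives 20 µM as final concentration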
# Target sequence (P43116 whole entry, looked up): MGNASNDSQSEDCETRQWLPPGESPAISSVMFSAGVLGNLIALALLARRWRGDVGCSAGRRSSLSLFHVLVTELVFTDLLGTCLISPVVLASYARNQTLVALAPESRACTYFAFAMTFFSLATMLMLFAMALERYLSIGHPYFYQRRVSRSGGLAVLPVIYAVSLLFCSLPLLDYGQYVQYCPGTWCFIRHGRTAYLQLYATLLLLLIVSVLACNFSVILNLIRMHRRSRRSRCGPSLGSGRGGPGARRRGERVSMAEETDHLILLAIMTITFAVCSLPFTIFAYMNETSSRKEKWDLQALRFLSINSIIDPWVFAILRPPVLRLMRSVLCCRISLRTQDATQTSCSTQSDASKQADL
# EP2 modulator = modulators of human EP2 prostaglandin E2 receptor | P43116 | EP2-expressing cells, cAMP HTRF FRET, PGE2 co-stimulation | induction, % at 25 µM | actives 0.83% (n = 260,000) | AID 940;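 active = compounds whose cAMP rise, as percent of the full-agonist control response, exceeds 60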;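 also: rat C6 glioma line stably carrying human EP2 under a CMV promoter; the protocol text gives 20 µM as final concentration; 100% = response of wells given 1 µM PGE2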
# FXIIa inh = inhibitors of human coagulation factor XIIa; actives 0.3% (n = 220,000); P00748; purified FXIIa, Boc-QGR-AMC fluorogenic substrate, 2 h; inhibition, % at 5 µM; in the data active = inhibition above about 40%;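 also: 0% = enzyme with no compound and 100% = blank without enzyme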
# EP2 cAMP induct = human EP2 receptor cAMP induction, negative in counter-screens; shares compounds with EP2 modulator; C6 glioma EP2 cells, cAMP HTRF induction; plus low (about EC15) PGE2 agonist; calls only at 20 µM (by protocol); actives 47% (n = 1,300); AID 1080;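 active = cAMP induction above 50% in the main assay while under 30% in all four parallel counter assays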;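 also: rat C6 glioma cells stably expressing human EP2 receptor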
# Starred values were filed as active, the others as inactive; i = inactive; x = no result shown; + = active, no number. The list is not random: actives were taken first. Their share in the collection is about 2.1%.
SMILES,thrombin 1536,FXIa inh,KLK5 inh,PGE2 EP2 inh,EP2 modulator,FXIIa inh,EP2 cAMP induct
Cc1ccc(C2CC2c2n[nH]c(=S)n2-c2ccc(Cl)cc2)cc1 (stereo not given),-1,-13,-51,6,53,0,i
CN1CCN(C(=O)CCn2c(-c3ccccn3)cc3cccnc32)CC1,x,x,x,8,2,x,x
NCCc1c(-c2ccccc2)n(-c2ccccc2)c2ccccc12,-4,-3,0,3,72*,6,+
COc1c(O)ccc(/C=C(\C#N)c2nc3ccccc3[nH]2)c1[N+](=O)[O-],-6,3,-10,2,79*,1,+
N#CCSc1nc2c(c(C3CC=CCC3)c1C#N)CCC2 (stereo not given),-1,0,-1,5,78*,-2,+
CCOC(=O)CC(=O)CSc1ncnc2c1oc1ccccc12,-7,-8,-15,x,67*,21,i
CCOC(=O)c1c(NC(=O)c2ccncc2)sc(C)c1C,-6,1,7,7,74*,11,+
Clc1ccc(Cl)c(Nc2ccnc(SCc3ccccc3)n2)c1,x,x,x,36,62*,x,i
CCOc1ccc(-c2[nH]nc3c2C(c2ccc(OC)cc2OC)C(C#N)=C(N)O3)cc1 (stereo not given),x,x,x,12,2,x,x
O=C(c1ccco1)N1N=C(c2ccc(Br)cc2)CC1(O)C(F)(F)F (stereo not given),-4,-2,2,11,86*,7,+
CCSc1nc2sc3c(c2c(=O)n1CC)CC(C)(C)OC3,0,0,-3,6,52,8,i
O=c1n(Cc2cccs2)c2cccnc2n1CN1CCC(N2CCCCC2)CC1,x,x,x,x,-7,x,x
Cc1ccc2[nH]c(=O)c(CN(Cc3ccccc3)Cc3nnnn3C3CCCCC3)cc2c1,x,x,x,13,45,x,x
Cc1ccc(NCc2n[nH]c(=S)n2Cc2ccccc2)cc1Cl,-6,-1,4,6,55,8,i
CCOC(=O)c1c(NC(=O)c2ccoc2C)sc(C)c1C,5,-13,9,17,77*,18,i
CC1=CCC2C(=O)N(Cc3ccccc3)C(=O)C2C1 (stereo not given),-2,-3,-18,11,9,0,x
CC1C(=NO)C(C)C(c2ccccc2)NC1c1ccccc1 (stereo not given),3,-3,-3,11,30,19,x
O=C(Nc1ccccc1-c1ccccc1)c1ccc(Br)o1,-6,17,-3,8,57,19,i
O=C(O)COc1ccc(/C=C/c2ccc3cccc([N+](=O)[O-])c3n2)cc1,-2,7,-12,6,89*,7,+
O=C(c1cc(-c2ccccn2)nc2ccc(Br)cc12)N1CCc2ccccc2C1,-3,0,-12,x,66*,8,i
Nc1ccc2nc(-c3ccc(Cl)cc3Cl)[nH]c2c1,x,x,x,9,-58,x,x
CCOCCCNC(=O)Cn1nc(CC)n2c(cc3sc(C)cc32)c1=O,x,x,x,x,11,x,x
C/C(CCc1oc2ccccc2c1-c1ccc(C)o1)=N/O,2,3,-11,4,75*,3,+
CCCc1cc(-c2n[nH]c(=S)n2C(C)c2ccccc2)cs1 (stereo not given),-5,-3,-3,-1,68*,5,+
CSc1nc(Sc2ccccc2Cl)c2ccccc2n1,-3,-6,-26,18,67*,6,i
SMILES,thrombin 1536,FXIa inh,KLK5 inh,PGE2 EP2 inh,EP2 modulator,FXIIa inh,EP2 cAMP induct
O=C(NC1(c2ccc(F)cc2)CCCC1)c1cncnc1,x,x,x,7,2,x,x
CCC(C)c1ccc(O)c(NC(=O)c2cccnc2)c1 (stereo not given),1,-3,-22,14,-14,19,x
COc1ccc(CN(Cc2cn(C)nc2C)CC2CCCO2)c(OC)c1 (stereo not given),x,x,x,6,2,x,x
CCOC(=O)c1cnc(SC)nc1Sc1ccccc1Cl,-3,-2,-5,7,73*,5,i
Cc1ccc(N=N/C(=C\O)C(=O)c2ccc(Cl)cc2)cc1,20,-3,-2,6,89*,2,+
C=CCC(=O)OCCCCCCOc1ccc(C(=O)O)cc1,1,5,-29,7,67*,14,i
Cc1ccccc1-n1c(Cn2c(=O)sc3ccccc32)nnc1SCC(=O)N1CCCC1,6,8,-4,x,56,15,i
CCCCn1c(-c2csc(CCC)c2)n[nH]c1=S,-3,-1,2,15,59,12,i
CCCn1c(=O)[nH]c(=O)c2c1nc(-c1ccccc1OC(F)F)n2CCOC,4,6,-4,2,84*,17,i
CC(=O)Nc1ccc(Sc2ncnc3scc(-c4ccccc4)c23)cc1,-6,-5,-7,4,26,-9,x
O=C(C(c1ccccc1)c1ccccc1)N1CCCc2ccccc21,-2,7,-4,17,78*,10,+
Cc1ccccc1NC(=O)/C(=C/c1ccccc1)c1ccccc1,-3,-1,-14,13,67*,0,+
Cc1ccc(C2CC(c3cccs3)=NN2C(=O)c2ccc(Br)o2)cc1 (stereo not given),3,5,-10,10,57,14,i
NC1=NC(c2cn[nH]c2-c2cccc(F)c2)n2c(nc3ccccc32)N1 (stereo not given),1,-6,-22,6,1,-8,x
Cc1ccc(-n2c(=S)[nH]c3c(oc4ccccc43)c2=O)cc1,-1,11,-1,14,74*,12,i
O=C(Cn1c(=O)sc2ccccc21)Nc1cccc2ccccc12,x,x,x,9,10,x,x
CC1=CC(=NOC(=O)c2cccc([N+](=O)[O-])c2)C=C(C)C1=O,2,4,-6,10,-15,37,x
Cn1c(/C=C/N(Cc2ccccc2)c2ccccc2)c([N+](=O)[O-])c(=O)n(C)c1=O,-3,2,4,5,68*,11,+
CCC(=O)Oc1ccc(C(CC)C(CC)c2ccc(OC(=O)CC)cc2)cc1 (stereo not given),-3,0,-10,9,69*,10,+
CCOC(=O)C1=C(N)N2C(=O)C(C)SC2=C(C(=O)OC)C1c1ccccc1OC (stereo not given),-3,-7,1,7,88*,2,+
Cn1c(C(=O)N2CCCc3ccccc32)cc2sccc21,1,4,-8,9,66*,8,+

# High-throughput results: PubChem, several laboratories
